ChEMBL document CHEMBL2390869, “Evolution of novel tricyclic CRTh2 receptor antagonists from a (E)-2-cyano-3-(1H-indol-3-yl)acrylamide scaffold” (Bioorg Med Chem Lett, 2013)
Values after ≈ are worked out from the molar mass of the structure shown.

Tests used:
[1] = Oral bioavailability in Wistar rat at 10 mg/kg; format: ADME, organism-based; settings: in vivo
How it was run: (§1)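 Single doses given to three male Wistar rats per route: 10 mg/kg orally and 1 mg/kg intravenously, as a solution in 20% propyleneglycol/80% buffer. Plasma PK parameters were derived. CL, terminal T1/2 and Vss come from the intravenous arm. AUC0–last comes from the oral arm.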

[2] = Volume of distribution at steady state in Wistar rat at 10 mg/kg, po and 1 mg/kg, iv; format: ADME, organism-based; settings: in vivo, read-out: Vdss; how it was run: as §1
[3] = Terminal half life in Wistar rat at 10 mg/kg, po and 1 mg/kg, iv; format: ADME, organism-based; settings: in vivo, read-out: beta t1/2 (converted); how it was run: as §1
[4] = Clearance in Wistar rat at 10 mg/kg, po and 1 mg/kg, iv; format: ADME, organism-based; settings: in vivo; how it was run: as §1
[5] = Cmax in Wistar rat at 10 mg/kg, po and 1 mg/kg, iv; format: ADME, organism-based; settings: in vivo; how it was run: as §1
[6] = AUC (0 to last) in Wistar rat at 10 mg/kg, po; format: ADME, organism-based; parameters: time 0 - last, dose 10 mg/kg, route oral; settings: plasma; how it was run: as §1
[7] = Stability in simulated intestinal fluid after 4 hrs by LC/MS analysis; format: physicochemical; settings: read-out: Stability
How it was run: (§2)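 Compound incubated in simulated gastric fluid for 1 h or simulated intestinal fluid for 4 h. Unchanged parent recovered and measured by LC–MS, expressed as % parent.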

[8] = Stability in simulated gastric fluid after 1hr by LC/MS analysis; format: physicochemical; settings: read-out: Stability; how it was run: as §2
[9] = Solubility of the compound in buffer at pH 4; format: physicochemical
How it was run: (§3)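 Solubility measured in buffered aqueous solution at pH 4 and pH 7, and in water, where the final pH of the aqueous solution was 4.6.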

[10] = Solubility of the compound in buffer at pH 7; format: physicochemical; how it was run: as §3
[11] = Aqueous solubility of the compound in water at pH 4.6; format: physicochemical; how it was run: as §3
[12] = Metabolic stability in human plasma assessed as compound remaining after 4 hrs; format: ADME, cell-free; settings: read-out: Stability
How it was run: (§4)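 Compound incubated in rat and human plasma for up to 4 h. Unchanged parent quantified by LC–MS, reported as % parent remaining at 4 h plus elimination half-life.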

[13] = Metabolic stability in rat plasma assessed as compound remaining after 4 hrs; format: ADME, cell-free; settings: read-out: Stability; how it was run: as §4
Cytochrome P450 2D6 = Cytochrome P450 2D6 (Homo sapiens, UniProt P10635); assay: Inhibition of CYP2D6 (unknown origin); format: ADME
Cytochrome P450 3A4 = Cytochrome P450 3A4 (Homo sapiens, UniProt P08684); assay: Inhibition of CYP3A4 (unknown origin); format: ADME
Cytochrome P450 2C9 = Cytochrome P450 2C9 (Homo sapiens, UniProt P11712); assay: Inhibition of CYP2C9 (unknown origin); format: ADME
[14] = target: Prostaglandin E2 receptor EP4 subtype (Homo sapiens, UniProt P35408); assay: Inhibition of PGE2 binding to human EP4 receptor
[15] = target: T1, Prostaglandin E2 receptor EP3 subtype (Homo sapiens, UniProt P43115); assay: Antagonist activity at human EP3 receptor assessed as inhibition of PGE2-induced Ca2+ mobilization by FLIPR assay; format: functional
T1 sequence (P43115 whole entry): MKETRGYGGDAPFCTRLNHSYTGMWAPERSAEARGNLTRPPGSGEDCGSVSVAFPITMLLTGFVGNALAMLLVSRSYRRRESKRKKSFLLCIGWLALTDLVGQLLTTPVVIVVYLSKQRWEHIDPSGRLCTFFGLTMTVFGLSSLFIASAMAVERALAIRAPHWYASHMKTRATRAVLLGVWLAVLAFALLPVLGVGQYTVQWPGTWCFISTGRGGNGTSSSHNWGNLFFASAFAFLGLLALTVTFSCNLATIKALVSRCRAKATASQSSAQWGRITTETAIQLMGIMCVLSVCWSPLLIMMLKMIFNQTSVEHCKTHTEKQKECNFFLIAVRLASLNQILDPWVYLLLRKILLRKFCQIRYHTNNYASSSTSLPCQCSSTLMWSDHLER
How it was run: (§5)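 Antagonism measured as inhibition of agonist-induced Ca2+ mobilization by FLIPR: PGE2 as agonist for human EP1 and EP3, U46619 as agonist for human TP. Values are IC50.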

[16] = target: T2, Prostaglandin E2 receptor EP1 subtype (Homo sapiens, UniProt P34995); assay: Antagonist activity at human EP1 receptor assessed as inhibition of PGE2-induced Ca2+ mobilization by FLIPR assay; format: functional; how it was run: as §5
T2 sequence (P34995 whole entry): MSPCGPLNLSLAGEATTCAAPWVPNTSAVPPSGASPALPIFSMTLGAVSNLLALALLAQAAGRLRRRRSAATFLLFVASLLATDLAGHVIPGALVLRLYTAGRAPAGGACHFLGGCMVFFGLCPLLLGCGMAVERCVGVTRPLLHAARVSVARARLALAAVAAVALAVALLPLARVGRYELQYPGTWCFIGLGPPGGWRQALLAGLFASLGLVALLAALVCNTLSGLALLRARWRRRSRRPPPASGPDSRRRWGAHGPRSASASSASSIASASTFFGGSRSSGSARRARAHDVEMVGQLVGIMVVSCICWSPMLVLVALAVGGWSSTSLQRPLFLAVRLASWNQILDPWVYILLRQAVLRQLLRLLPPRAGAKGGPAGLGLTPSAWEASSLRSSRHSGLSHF

[17] = target: T3, Prostaglandin D2 receptor (Homo sapiens, UniProt Q13258); assay: Inhibition of PGD2 binding to human DP1 receptor
T3 sequence (Q13258 whole entry): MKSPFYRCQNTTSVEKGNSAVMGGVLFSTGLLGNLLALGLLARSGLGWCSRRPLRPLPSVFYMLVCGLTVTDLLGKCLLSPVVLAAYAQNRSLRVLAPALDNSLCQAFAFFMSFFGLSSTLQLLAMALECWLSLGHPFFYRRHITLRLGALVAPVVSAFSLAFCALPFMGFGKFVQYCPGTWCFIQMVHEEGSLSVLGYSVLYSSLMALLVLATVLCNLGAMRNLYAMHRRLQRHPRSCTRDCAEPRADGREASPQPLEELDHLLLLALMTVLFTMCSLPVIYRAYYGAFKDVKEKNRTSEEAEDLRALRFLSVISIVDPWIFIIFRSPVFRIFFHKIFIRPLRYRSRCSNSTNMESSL

[18] = target: T4, Prostaglandin D2 receptor 2 (Homo sapiens, UniProt Q9Y5Y4); assay: Displacement of [3H]PGD2 from human CRTh2 receptor
T4 sequence (Q9Y5Y4 whole entry): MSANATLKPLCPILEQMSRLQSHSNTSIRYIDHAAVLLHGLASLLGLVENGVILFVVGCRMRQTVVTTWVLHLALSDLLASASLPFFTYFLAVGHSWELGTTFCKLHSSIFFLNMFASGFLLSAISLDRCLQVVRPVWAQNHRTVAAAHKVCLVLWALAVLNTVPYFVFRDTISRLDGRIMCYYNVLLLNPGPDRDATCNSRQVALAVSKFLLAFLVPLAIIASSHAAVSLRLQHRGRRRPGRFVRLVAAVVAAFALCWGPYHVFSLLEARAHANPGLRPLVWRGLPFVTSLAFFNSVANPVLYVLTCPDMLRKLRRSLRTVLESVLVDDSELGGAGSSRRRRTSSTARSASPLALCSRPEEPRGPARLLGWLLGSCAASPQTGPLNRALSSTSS
How it was run: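 Human CRTh2 binding assay run in assay buffer. IC50 reported as the mean of at least three experiments.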

[19] = target: T4, Prostaglandin D2 receptor 2; assay: Displacement of [3H]PGD2 from human CRTh2 receptor in presence of human serum albumin
How it was run: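 Human CRTh2 binding assay run with 0.5% human serum albumin added to the assay buffer to mimic binding to blood proteins. IC50 is reported as the mean of at least three experiments.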

[20] = target: Prostaglandin E2 receptor EP2 subtype (Homo sapiens, UniProt P43116); assay: Inhibition of PGE2 binding to human EP2 receptor
[21] = target: T4, Prostaglandin D2 receptor 2; assay: Antagonist activity at PGD2-induced human CRTh2 receptor activation expressed in HEK293 cells assessed as intracellular Ca2+ liberation by FLIPR assay; format: functional, cell-based
How it was run: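 HEK-293 cells stably expressing human CRTh2 were stimulated with PGD2. Antagonism of intracellular Ca2+ liberation was read by FLIPR. IC50 is the mean of at least three experiments.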

Thromboxane A2 receptor = target: T5, Thromboxane A2 receptor (Homo sapiens, UniProt P21731); assay: Antagonist activity at human TP2 receptor assessed as inhibition of U46619-induced Ca2+ mobilization by FLIPR assay; format: functional; how it was run: as §5
T5 sequence (P21731 whole entry): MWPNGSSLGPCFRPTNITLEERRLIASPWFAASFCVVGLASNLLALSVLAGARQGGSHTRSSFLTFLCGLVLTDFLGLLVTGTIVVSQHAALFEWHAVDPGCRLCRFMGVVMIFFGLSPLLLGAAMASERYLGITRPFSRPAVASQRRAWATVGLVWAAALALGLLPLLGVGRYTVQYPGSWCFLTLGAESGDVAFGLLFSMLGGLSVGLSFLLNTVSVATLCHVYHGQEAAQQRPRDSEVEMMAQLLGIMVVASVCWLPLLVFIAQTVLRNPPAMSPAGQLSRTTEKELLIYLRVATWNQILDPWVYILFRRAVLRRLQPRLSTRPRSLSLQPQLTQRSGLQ

[22] = Lipophilicity, log D of the compound at pH 7.4; format: physicochemical; settings: buffer
[23] = Intrinsic clearance in rat hepatocytes measured per 10^6 cells; format: ADME, cell-based, Hepatocyte; settings: read-out: CLH
How it was run: (§6)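 Intrinsic clearance determined in human and rat liver microsomes (per mg protein) and in rat hepatocytes (per 10⁶ cells).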

[24] = Intrinsic clearance in rat liver microsomes assessed per mg of protein; format: ADME, Microsome; settings: read-out: CLH; how it was run: as §6
[25] = Intrinsic clearance in human liver microsomes assessed per mg of protein; format: ADME, Microsome; settings: read-out: CLH; how it was run: as §6
[26] = Half life in rat plasma; format: ADME, cell-free; how it was run: as §4
[27] = Half life in human plasma; format: ADME, cell-free; how it was run: as §4

Chain of Prostaglandin E2 receptor EP4 subtype (P35408 whole entry): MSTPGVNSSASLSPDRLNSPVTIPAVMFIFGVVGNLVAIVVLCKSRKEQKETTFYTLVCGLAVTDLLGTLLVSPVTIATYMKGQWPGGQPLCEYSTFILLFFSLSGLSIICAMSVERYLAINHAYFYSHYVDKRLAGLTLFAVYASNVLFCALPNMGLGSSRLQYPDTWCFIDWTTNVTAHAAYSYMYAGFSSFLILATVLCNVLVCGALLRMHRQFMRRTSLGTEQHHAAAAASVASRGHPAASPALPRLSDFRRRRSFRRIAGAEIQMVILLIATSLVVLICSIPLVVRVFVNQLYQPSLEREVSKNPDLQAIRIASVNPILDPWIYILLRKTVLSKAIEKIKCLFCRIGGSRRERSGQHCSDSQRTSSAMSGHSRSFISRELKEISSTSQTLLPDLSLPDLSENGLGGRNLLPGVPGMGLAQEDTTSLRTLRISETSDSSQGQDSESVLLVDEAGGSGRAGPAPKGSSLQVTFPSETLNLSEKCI
Chain of Cytochrome P450 3A4 (P08684 whole entry): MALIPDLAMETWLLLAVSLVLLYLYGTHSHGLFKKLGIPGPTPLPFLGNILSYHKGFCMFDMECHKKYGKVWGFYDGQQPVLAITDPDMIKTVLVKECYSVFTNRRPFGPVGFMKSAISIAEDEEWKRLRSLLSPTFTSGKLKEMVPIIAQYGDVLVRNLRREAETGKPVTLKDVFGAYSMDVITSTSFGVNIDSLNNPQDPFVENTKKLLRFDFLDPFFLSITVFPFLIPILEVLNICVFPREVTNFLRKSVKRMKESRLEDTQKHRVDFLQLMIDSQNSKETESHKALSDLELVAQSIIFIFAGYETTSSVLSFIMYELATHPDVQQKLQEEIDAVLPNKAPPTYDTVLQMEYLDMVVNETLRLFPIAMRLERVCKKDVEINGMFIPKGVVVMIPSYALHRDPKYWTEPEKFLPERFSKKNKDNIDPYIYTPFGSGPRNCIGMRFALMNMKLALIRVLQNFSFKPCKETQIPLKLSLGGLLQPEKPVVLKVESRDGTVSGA
Chain of Prostaglandin E2 receptor EP2 subtype (P43116 whole entry): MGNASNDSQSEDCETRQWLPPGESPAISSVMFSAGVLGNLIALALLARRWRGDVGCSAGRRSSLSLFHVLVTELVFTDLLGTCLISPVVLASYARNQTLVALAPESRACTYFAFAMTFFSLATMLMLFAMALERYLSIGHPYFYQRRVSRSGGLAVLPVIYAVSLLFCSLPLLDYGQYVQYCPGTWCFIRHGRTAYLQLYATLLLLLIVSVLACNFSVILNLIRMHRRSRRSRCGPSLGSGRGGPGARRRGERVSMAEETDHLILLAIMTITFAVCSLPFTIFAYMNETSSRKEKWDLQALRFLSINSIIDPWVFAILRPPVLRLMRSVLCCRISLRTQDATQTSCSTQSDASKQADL
Chain of Cytochrome P450 2C9 (P11712 whole entry): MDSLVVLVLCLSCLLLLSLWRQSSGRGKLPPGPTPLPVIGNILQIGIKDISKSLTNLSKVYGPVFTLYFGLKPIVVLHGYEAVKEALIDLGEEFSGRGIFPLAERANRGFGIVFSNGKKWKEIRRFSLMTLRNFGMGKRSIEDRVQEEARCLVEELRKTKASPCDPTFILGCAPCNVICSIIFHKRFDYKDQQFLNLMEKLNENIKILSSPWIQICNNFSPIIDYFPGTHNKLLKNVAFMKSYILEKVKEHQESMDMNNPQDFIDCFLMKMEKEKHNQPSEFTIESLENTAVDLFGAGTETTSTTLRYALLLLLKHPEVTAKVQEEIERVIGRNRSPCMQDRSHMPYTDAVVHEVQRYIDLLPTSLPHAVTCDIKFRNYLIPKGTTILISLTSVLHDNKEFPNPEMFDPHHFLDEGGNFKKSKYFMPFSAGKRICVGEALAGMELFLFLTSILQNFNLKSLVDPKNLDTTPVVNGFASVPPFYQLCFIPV
Chain of Cytochrome P450 2D6 (P10635 whole entry): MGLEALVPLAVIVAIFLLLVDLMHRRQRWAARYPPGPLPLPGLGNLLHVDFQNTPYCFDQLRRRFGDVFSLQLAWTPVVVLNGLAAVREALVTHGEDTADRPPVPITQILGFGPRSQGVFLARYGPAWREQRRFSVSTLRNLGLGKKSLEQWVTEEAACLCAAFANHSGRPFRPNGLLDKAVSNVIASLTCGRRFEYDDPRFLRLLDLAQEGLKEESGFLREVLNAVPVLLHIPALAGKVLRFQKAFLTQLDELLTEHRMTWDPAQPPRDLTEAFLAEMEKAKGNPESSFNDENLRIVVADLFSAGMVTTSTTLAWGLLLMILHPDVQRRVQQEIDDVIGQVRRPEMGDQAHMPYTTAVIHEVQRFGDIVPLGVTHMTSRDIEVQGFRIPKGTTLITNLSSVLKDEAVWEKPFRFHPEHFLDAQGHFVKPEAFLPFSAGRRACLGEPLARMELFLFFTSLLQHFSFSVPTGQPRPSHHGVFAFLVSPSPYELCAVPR

| SMILES | bioavailability [1] [%] | Vd [2] [L/kg] | half-life [3] [h] | clearance [4] [L/h/kg] | Cmax [5] [µg/mL] | AUC(0-t) [6] [µg·h/mL] | remaining at 4 h [7] [%] | remaining at 1 h [8] [%] | solubility [9] [mg/mL] | solubility [10] [mg/mL] | solubility [11] [mg/mL] | remaining at 4 h [12] [%] | remaining at 4 h [13] [%] | IC50 (Cytochrome P450 2D6) [µM] | IC50 (Cytochrome P450 3A4) [µM] | IC50 (Cytochrome P450 2C9) [µM] | IC50 [14] [µM] | IC50 [15] [µM] | IC50 [16] [µM] | IC50 [17] [µM] | other results |
| --- | --- | --- | --- | --- | --- | --- | --- | --- | --- | --- | --- | --- | --- | --- | --- | --- | --- | --- | --- | --- | --- |
| O=C(O)Cn1c2c(c3ccccc31)CN(C(=O)c1ccccc1)CC2 | 14 | 0.5 | 2.3 | 0.276 | 0.6 | 6.3 | 100 | 100 | 0.515 (≈ 1540 µM) | 0.81 (≈ 2420 µM) | 0.064 (≈ 191 µM) | 90 | 90 | > 50 | > 50 | > 15 | > 10 | > 10 | > 10 | > 10 | IC50 [18]: 0.017 µM; IC50 [19]: 0.015 µM; IC50 [20]: > 10 µM; IC50 [21]: 0.17 µM; IC50 (Thromboxane A2 receptor): > 25 µM |
| N#C/C(=C\c1cn(CC(=O)O)c2ccccc12)C(=O)N1CCCc2ccccc21 | 18 | 0.7 | 1 | 0.84 | 0.213 | 2.2 | 68 | 93 | 0.007 (≈ 18.2 µM) | 0.67 (≈ 1740 µM) | 0.017 (≈ 44.1 µM) | 95 | 90 | > 10 | > 10 | > 10 | > 10 | > 10 | > 10 | 8.2 | logD [22]: -0.4; hepatocyte CLint [23]: 11 µL/min/1e6 cells; microsomal CLint [24]: 32 µL/min/mg; microsomal CLint [25]: 6 µL/min/mg; half-life [26]: > 4 h; half-life [27]: > 4 h; IC50 [18]: 0.014 µM; IC50 [19]: 0.01 µM; IC50 [20]: > 10 µM; IC50 (Thromboxane A2 receptor): > 25 µM |
